Data on 33 compounds can be found in ChEMBL document CHEMBL4033704, “Discovery, synthesis, and structure-activity relations of 3,4-dihydro-1H-spiro(naphthalene-2,2'-piperidin)-1-ones as potassium-competitive acid blockers” (Bioorg Med Chem, 2017).

A short description of data set [1]: Inhibition of sodium and potassium-activated sodium potassium ATPase in porcine cerebral cortex assessed as reduction in liberated inorganic phosphate level after 30 mins in presence of sodium and potassium by malachite green staining based colorimetric method. On the set-up: species or system Sus scrofa.
Data set [2] can be described thus: AUC (0 to 24 hrs) in Jcl:Sprague-Dawley rat plasma at 0.2 mg/kg, iv by LC/MS/MS analysis. Type of data set: ADME, organism-based. More on the design: time < 24 hr, dose 0.2 mg/kg, route intravenous. The gist of the method:
(§1)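 Rats dosed intravenously at 0.2 mg/kg, given as free compound. Blood and stomach sampled 10 min, 1, 4 and 24 h after dosing. Compound levels measured by LC/MS/MS. AUC0-24h calculated from these four time points (plasma ng·h/mL, stomach ng·h/g).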

A further data set has as its system Stomach. Nature of the data set: AUC (0 to 24 hrs) in Jcl:Sprague-Dawley rat stomach at 0.2 mg/kg, iv by LC/MS/MS analysis. Type of data set: ADME, organism-based. More on the design: dose 0.2 mg/kg, time < 24 hr, route intravenous. The conditions noted are these: in vivo. The gist of the method: as §1
Data set [3] is described as follows: Inhibition of potassium-stimulated hydrogen potassium ATPase in pig gastric mucosal microsomal fraction assessed as reduction in liberated inorganic phosphate level after 30 mins in presence of KCl by malachite green staining based colorimetric method. More on the design: species or system Sus scrofa. Put shortly:
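Gastric mucosal microsomal fraction prepared from pig stomach; assay run at pH 6.5. Inhibition expressed as percent of K⁺-stimulated H⁺,K⁺-ATPase activity in control. IC50 obtained by sigmoidal dose-response fitting.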

Data set [4] has as its system Rattus norvegicus. Nature of the data set: Inhibition of histamine-stimulated gastric acid secretion in Jcl:Sprague-Dawley rat at 1 mg/kg, iv pretreated for 3 mins followed by histamine.2HCl stimulation measured after 3 hrs by titration method relative to control. It is filed as functional. The gist of the method: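 Anesthetized rats given compound intravenously at 1, 3 or 10 mg/kg, then histamine. Gastric contents collected and centrifuged at 3000 rpm for 10 min; volume measured. Acid concentration determined by automatic titration to pH 7.0 with 0.1 mol/L NaOH. Total acid output over 3 h (μEq/3 h) compared against vehicle to give percent inhibition.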

The subject of data set [5] is Rattus norvegicus. Description: Inhibition of histamine-induced acid secretion in rat assessed as increase in pH of gastric perfusate at 3 mg/kg, iv measured after 5 hrs. It is filed as functional. Put shortly: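 Anesthetized rats given intravenous infusion of histamine 2HCl via cervical vein at 8 mg/kg/h; gastric perfusate pH monitored. Once pH stabilized, test compound or vehicle given intravenously. Perfusate pH then recorded for 5 h after dosing.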

Data set [6] can be described thus: Lipophilicity, log D of the compound. It is filed as physicochemical. The conditions noted are these: octanol/water.
The species entered for a further data set is Sus scrofa. Description: Selectivity ratio of IC50 for sodium and potassium-activated sodium potassium ATPase in porcine cerebral cortex to IC50 for potassium-stimulated hydrogen potassium ATPase in pig gastric mucosal microsomal fraction.
For data set [7], the system named is Rattus norvegicus. Description: Inhibition of histamine-stimulated gastric acid secretion in Jcl:Sprague-Dawley rat at 10 mg/kg, iv pretreated for 3 mins followed by histamine.2HCl stimulation measured after 3 hrs by titration method relative to control. Type of data set: functional.

Take `COc1ccc2c(c1)CC[C@@]1(CCCCN1CCc1ccccc1C)C2=O.Cl`: the results for the IC50 in [1] and in data set [3] were more than 10000 nM and 46 nM, respectively. In addition, the AUC(0-t) at 24 h in data set [2] was 74 ng·h/mL. This compound displayed an AUC with Stomach of 3035 ng·h/g. Besides, the inhibition in vivo at 1 mg/kg in the data set with Rattus norvegicus [4] came out at 87%.

In the case of `COc1ccc2c(c1)CCC1(CCCCN1CCCc1ccccc1)C2=O` (configuration not stated), the half-inhibitory concentration (IC50) in data set [3] was found to be 890 nM.

For the compound `CC(=O)Nc1ccc2c(c1)CC[C@]1(CCCCN1CCc1ccccc1C)C2=O`, the IC50 in [3] is more than 10000 nM.

`CC(=O)Nc1ccc2c(c1)CC[C@@]1(CCCCN1CCc1ccccc1C)C2=O`: the pH in the data set on Rattus norvegicus [5] is recorded as 6. In [6], this compound had a logD of 3.56. In data set [2], this compound had an AUC(0-t) at 24 h of 68 ng·h/mL. The compound further displayed an AUC with Stomach of 15131 ng·h/g. Moreover, in data set [3], the IC50 was found to be 31 nM. For the same compound, the inhibition in vivo at 1 mg/kg in the data set on Rattus norvegicus [4] was determined as 95%.

Regarding `Cc1ccccc1CCN1CCCCC12CCc1cc(-c3ccccc3)ccc1C2=O` (racemic), the IC50 in data set [3] was more than 10000 nM.

`COc1ccc2c(c1)CCC1(CCCCN1CCc1ccccc1Cl)C2=O` (configuration not stated): in data set [3], the IC50 came to 170 nM.

For `Cc1ccccc1CCN1CCCCC12CCc1ccccc1C2=O` (racemic), in data set [3], the IC50 was 290 nM.

For the compound `COc1ccc2c(c1)CC[C@]1(CCCCN1CCc1ccccc1C)C2=O`, the IC50 in data set [3] is more than 10000 nM.

As to `COc1ccc2c(c1)CC[C@@]1(CCCCN1CCc1ccc(F)cc1)C2=O`, the IC50 in data set [3] amounted to 64 nM.

As to `COc1cccc2c1C(=O)C1(CCCCN1CCc1ccccc1C)CC2` (configuration not stated), the IC50 in data set [3] is 290 nM.

Consider `COc1ccc2c(c1)CCC1(CCCCN1CCc1ccc(F)cc1)C2=O` (configuration not stated), for which the IC50 in data set [3] is 87 nM.

As for `COc1ccc(CCN2CCCC[C@@]23CCc2cc(OC)ccc2C3=O)cc1`, the IC50 in data set [3] was 1800 nM.

`COc1ccc2c(c1)CC[C@@]1(CCCCN1CCc1ccccc1OC)C2=O`: the IC50 in data set [3] came to 83 nM.

For `COc1ccc2c(c1)C(=O)C1(CCCCN1CCc1ccccc1C)CC2` (racemic), in data set [3], the IC50 was determined as 270 nM.

With `CC(=O)Nc1ccc2c(c1)CCC1(CCCCN1CCc1ccccc1C)C2=O` (racemic), the IC50 in data set [3] came out at 45 nM.

Turning to `COc1ccc2c(c1)CC[C@]1(CCCCN1CCc1ccc(F)cc1)C2=O`, the IC50 in data set [3] is more than 10000 nM.

In the case of `COc1ccc2c(c1)CCC1(CCCCN1CCc1c(C)cc(C)cc1C)C2=O` (configuration not stated), in data set [3], the IC50 was determined as 140 nM.

As to `COc1ccc2c(c1)CCC1(CCCCN1c1ccccc1)C2=O` (configuration not stated), the IC50 in data set [3] was more than 10000 nM.

For `COc1ccc2c(c1)CCC1(CCCCN1Cc1ccccc1)C2=O` (configuration not stated), in data set [3], the IC50 is more than 10000 nM.

For `COc1cccc2c1CCC1(CCCCN1CCc1ccccc1C)C2=O` (configuration not stated), the IC50 in data set [3] worked out at 300 nM.

In the case of `COc1ccc2c(c1)CCC1(CCCCN1CCc1ccc(F)cc1C)C2=O` (configuration not stated), in [3], the IC50 is 57 nM.

In the case of `COc1ccc2c(c1)CC[C@@]1(CCCCN1CCc1cccc(F)c1)C2=O`, the IC50 in [3] was 370 nM.

`O=C1c2cccc3[nH]cc(c23)CC12CCCCN2CCc1ccccc1` (configuration not stated): the figures for the IC50 in [1] and in [3] were more than 10000 nM and 1600 nM, respectively. Further, the Ratio IC50 in the data set filed under Sus scrofa is more than 100. In data set [2], this compound came in with an AUC(0-t) at 24 h of 71 ng·h/mL. The same compound displayed an AUC in the data set on Stomach of 1171 ng·h/g. The inhibition in vivo at 10 mg/kg in the data set with Rattus norvegicus [7] came out at 71%.

For `O=C1c2ccccc2CCC12CCCCN2CCc1ccccc1` (configuration not stated), the IC50 in [3] was determined as 1000 nM.

Regarding `Cc1ccccc1CCN1CCCCC12CCc1cc(C#N)ccc1C2=O` (racemic), the IC50 in data set [3] was more than 10000 nM.

For the compound `COc1cccc(CCN2CCCC[C@@]23CCc2cc(OC)ccc2C3=O)c1`, in data set [3], the IC50 came to 1100 nM.

On to `COc1ccc2c(c1)CCC1(CCCCN1CC(=O)c1ccccc1)C2=O` (configuration not stated), for which the IC50 in data set [3] was more than 10000 nM.

For the compound `COc1ccc2c(c1)CCC1(CCCCN1CCCCc1ccccc1)C2=O` (configuration not stated), the IC50 in [3] is more than 10000 nM.

As for `COc1ccc2c(c1)CC[C@@]1(CCCCN1CCc1ccccc1F)C2=O`, the IC50 in data set [3] came to 160 nM.

Regarding `COc1ccc2c(c1)CCC1(CCCCN1CC(C)c1ccccc1)C2=O` (configuration not stated), the IC50 in data set [3] worked out at 300 nM.

For `COc1ccc2c(c1)CCC1(CCCCN1CCc1ccccc1)C2=O` (configuration not stated), the IC50 in [3] amounted to 290 nM.

As to `COc1ccc2c(c1)CCC1(CCCCN1C(=O)Cc1ccccc1)C2=O` (configuration not stated), in data set [3], the IC50 is more than 10000 nM.

As for `COc1ccc2c(c1)CCC1(CCCCN1CCc1ccccc1C)C2=O` (configuration not stated), the IC50 in data set [3] stood at 82 nM.
